ChEMBL document CHEMBL1909575, “Novel natural product-based cinnamates and their thio and thiono analogs as potent inhibitors of cell adhesion molecules on human endothelial cells” (Eur J Med Chem, 2011)
pIC50: −log10 of the molar value. Values after ≈ are worked out from the molar mass of the structure shown. Active and inactive are the calls of the source. The calls are words filed in the database; no cut-off is given here.

Assays:
HUVEC [1] = assay: Antiinflammatory activity against TNF-alpha-induced ICAM1 protein expression in HUVEC at maximum tolerated dose pretreated for 2 hrs before TNFalpha challenge measured after 16 hrs by whole cell ELISA; assay type: functional, Homo sapiens
Method in brief: (§1)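 Primary umbilical cord endothelial cells were pre-incubated 2 h with or without compound, then TNF-α (10 ng/mL) for 16 h (ICAM-1, VCAM-1) or 4 h (E-selectin). Whole-cell ELISA: glutaraldehyde fixation, milk block, primary antibody overnight at 4 °C, peroxidase secondary, OPD substrate, A490. IC50 read from %inhibition vs log concentration plots of three independent experiments. Single-level values were taken at the highest concentration giving >95% viability (MTT, 24 h).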

HUVEC [2] = assay: Antiinflammatory activity against TNF-alpha-induced ICAM1 protein expression in HUVEC pretreated for 2 hrs before TNFalpha challenge measured after 16 hrs by whole cell ELISA; assay type: functional, cell-based; conditions: Homo sapiens; method in brief: as §1
[3] = Cytotoxicity against HUVEC assessed as maximum tolerated dose for >95% cell viability after 24 hrs by MTT assay; assay type: cell-based; conditions: human, HUVEC cells; read-out: MTD
Method in brief: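 Primary human umbilical vein endothelial cells (mild trypsinization), grown in M-199 with 15% heat-inactivated FCS, endothelial cell growth factor and heparin, 5% CO2. Cells attached overnight, then exposed to compounds or DMSO (0.25%) for 24 h; MTT (5 mg/mL in PBS) 4 h, formazan dissolved in DMSO, absorbance 570 nm. Also checked by trypan blue exclusion. Value is highest concentration giving >95% viability; ≥3 experiments in triplicate.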

[4] = Antiinflammatory activity against TNF-alpha-induced VCAM-1 protein expression in HUVEC by ELISA
HUVEC [5] = assay: Antiinflammatory activity against TNF-alpha-induced neutrophil adhesion in HUVEC at 2.5 to 20 ug/ml pretreated for 2 hrs before TNFalpha challenge measured after 6 hrs by calorimetric analysis; assay type: functional, Homo sapiens
Method in brief: (§2)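 A confluent endothelial monolayer was pretreated ±compound for 2 h, then given TNF-α (10 ng/mL) for 6 h. Neutrophils from healthy donor blood (dextran sedimentation, Ficoll-Hypaque, hypotonic RBC lysis; 6 × 10^4/well) were added for 1 h at 37 °C under static conditions. After washing, bound cells were detected with OPD/CTAB/aminotriazole substrate at A490. Mean ± SD of 3 independent experiments.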

HUVEC [6] = assay: Antiinflammatory activity against TNF-alpha-induced neutrophil adhesion in HUVEC pretreated for 2 hrs before TNFalpha challenge measured after 6 hrs by calorimetric analysis; assay type: functional, cell-based; conditions: Homo sapiens; method in brief: as §2
HUVEC [7] = assay: Antiinflammatory activity against LPS-induced VCAM-1 protein expression in HUVEC pretreated for 2 hrs before LPS challenge measured after 16 hrs by whole cell ELISA; assay type: functional, cell-based; conditions: Homo sapiens
Method in brief: (§3)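 Primary human umbilical cord endothelial cells (isolated by mild trypsinization, grown in M-199 with 15% heat-inactivated FCS, endothelial cell growth factor, heparin) pre-incubated 2 h with compound, then LPS ([…]) for 4 h (E-selectin) or 16 h (VCAM-1). Cells fixed with 1.0% glutaraldehyde, blocked with 3.0% milk, primary antibody overnight at 4 °C, peroxidase secondary, o-phenylenediamine substrate at pH 4.5, absorbance 490 nm.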

HUVEC [8] = assay: Antiinflammatory activity against TNF-alpha-induced VCAM-1 protein expression in HUVEC pretreated for 2 hrs before TNFalpha challenge measured after 16 hrs by whole cell ELISA; assay type: functional, cell-based; conditions: Homo sapiens; method in brief: as §1
HUVEC [9] = assay: Antiinflammatory activity against TNF-alpha-induced E-selectin protein expression in HUVEC at 20 ug/ml pretreated for 2 hrs before TNFalpha challenge measured after 4 hrs by flow cytometry; assay type: functional; conditions: Homo sapiens
Method in brief: (§4)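 Endothelial cells were treated ±compound ([…]) for 2 h, then TNF-α (10 ng/mL). E-selectin was read at 4 h, ICAM-1 and VCAM-1 at 16 h. Cells were dislodged, stained with specific or control IgG antibody (30 min, 4 °C) and then FITC anti-mouse IgG. Autofluorescence was subtracted and mean fluorescence intensity taken from three independent experiments.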

HUVEC [10] = assay: Antiinflammatory activity against TNF-alpha-induced E-selectin protein expression in HUVEC at 2.5 to 20 ug/ml pretreated for 2 hrs before TNFalpha challenge measured after 4 hrs by whole cell ELISA; assay type: functional, cell-based; conditions: Homo sapiens; method in brief: as §1
HUVEC [11] = assay: Antiinflammatory activity against TNF-alpha-induced VCAM-1 protein expression in HUVEC at 20 ug/ml pretreated for 2 hrs before TNFalpha challenge measured after 16 hrs by flow cytometry; assay type: functional; conditions: Homo sapiens; method in brief: as §4
HUVEC [12] = assay: Antiinflammatory activity against LPS-induced E-selectin protein expression in HUVEC at 2.5 to 20 ug/ml pretreated for 2 hrs before LPS challenge measured after 4 hrs by whole cell ELISA; assay type: functional, cell-based; conditions: Homo sapiens; method in brief: as §3
HUVEC [13] = assay: Antiinflammatory activity against TNF-alpha-induced ICAM1 protein expression in HUVEC at 20 ug/ml pretreated for 2 hrs before TNFalpha challenge measured after 16 hrs by flow cytometry; assay type: functional; conditions: Homo sapiens; method in brief: as §4

Row | Structure (SMILES) | inhibition (INH) (HUVEC [1]) | IC50 (HUVEC [2]) | MNTC at 24 h [3] | other results
1 | CCOC(=O)CCc1cc(OC)c(OC)c(OC)c1 | 50% | 110 mg/L (≈ 410 µM) | 110 µg/mL | 
2 | CCCOC(=O)CCc1ccc(OC)c(OC)c1 | 55% | 90 mg/L (≈ 357 µM) | 100 µg/mL | 
3 | CC(C)OC(=S)/C=C/c1ccccc1 [ISOPROPYL THIONOCINNAMATE] | 80% | 20 mg/L (≈ 96.9 µM) | 35 µg/mL | 
4 | CCCOC(=S)/C=C/c1cc(OC)ccc1OC | 70% | 25 mg/L (≈ 93.9 µM) | 40 µg/mL | 
5 | COc1cc(/C=C/C(=O)OC(C)C)cc(OC)c1OC | 80% | 45 mg/L (≈ 161 µM) | 65 µg/mL | 
6 | COc1cccc(/C=C/C(=O)OC(C)C)c1O | 30% |  | 120 µg/mL | 
7 | CCOC(=O)/C=C/c1cc(OC)c(OC)c(OC)c1 | 90% | 25 mg/L (≈ 93.9 µM) | 50 µg/mL | 
8 | CCSC(=O)/C=C/c1ccccc1 [ETHYL THIOCINNAMATE] | 55% | 47 mg/L (≈ 244 µM) | 50 µg/mL | 
9 | CCOC(=O)/C=C/c1ccccc1 [ETHYL CINNAMATE] | 85% | 95 mg/L (≈ 539 µM) | 130 µg/mL | 
10 | CCCCCCCCSC(=O)/C=C/c1cc(OC)ccc1OC | 30% |  | 50 µg/mL | 
11 | CCCSC(=O)/C=C/c1cc(OC)ccc1OC | 55% | 45 mg/L (≈ 169 µM) | 50 µg/mL | 
12 | CCCOC(=O)/C=C/c1cc(OC)c(OC)c(OC)c1 | 62% | 100 mg/L (≈ 357 µM) | 120 µg/mL | 
13 | CCCCOC(=S)/C=C/c1ccccc1 [BUTYL THIONOCINNAMATE] | 70% | 55 mg/L (≈ 250 µM) | 85 µg/mL | 
14 | COc1cc(CCC(=O)OC(C)C)cc(OC)c1OC | 40% |  | 65 µg/mL | 
15 | O=C(/C=C/c1ccccc1)OCc1ccccc1 [BENZYL CINNAMATE] | 50% | 70 mg/L (≈ 294 µM) | 70 µg/mL | 
16 | COc1cc(/C=C/C(=O)SCc2ccccc2)cc(OC)c1OC | 75% | 20 mg/L (≈ 58.1 µM) | 40 µg/mL | 
17 | COc1ccc(OC)c(/C=C/C(=O)Oc2ccccc2)c1 | 30% |  | 60 µg/mL | 
18 | CC(=O)Oc1ccccc1C(=O)O [ASPIRIN] |  |  |  | pIC50 [4]: 2.22
19 | Nc1ccc(O)c(C(=O)O)c1 [MESALAMINE] |  |  |  | pIC50 [4]: 1.80
20 | CCCOC(=O)/C=C/c1ccccc1 [PROPYL CINNAMATE] | 70% | 100 mg/L (≈ 526 µM) | 140 µg/mL | 
21 | COc1cc(/C=C/C(=O)Sc2ccccc2)cc(OC)c1OC | 85% | 30 mg/L (≈ 90.8 µM) | 50 µg/mL | 
22 | CCCCCCCCSC(=O)/C=C/c1ccccc1 [OCTYL THIOCINNAMATE] | 45% |  | 60 µg/mL | 

Row | Structure (SMILES) | inhibition (INH) (HUVEC [1]) | IC50 (HUVEC [2]) | MNTC at 24 h [3] | other results
23 | CCCOC(=O)CCc1cc(OC)c(OC)c(OC)c1 | 62% | 110 mg/L (≈ 390 µM) | 120 µg/mL | 
24 | CCOC(=S)/C=C/c1cc(OC)c(OC)c(OC)c1 | 95% | 10 mg/L (≈ 35.4 µM) | 20 µg/mL | inhibition (INH) (HUVEC [5]): >95%; inhibition (HUVEC [6]): Dose-dependent effect; inhibition (HUVEC [7]): Active; inhibition (HUVEC [8]): Dose-dependent effect; pIC50 [4]: 4.40; inhibition at 20 µg/mL (HUVEC [9]): > 95%; inhibition (HUVEC [10]): Active; inhibition (HUVEC [2]): Dose-dependent effect; inhibition at 20 µg/mL (HUVEC [11]): > 95%; inhibition (HUVEC [12]): Active; inhibition at 20 µg/mL (HUVEC [13]): > 95%
25 | CCSC(=O)CCc1cc(OC)c(OC)c(OC)c1 | 50% | 60 mg/L (≈ 211 µM) | 60 µg/mL | 
26 | COc1cc(/C=C/C(=O)Oc2ccccc2)cc(OC)c1OC | 40% |  | 45 µg/mL | 
27 | CCCOC(=S)/C=C/c1ccccc1 [PROPYL THIONOCINNAMATE] | 75% | 50 mg/L (≈ 242 µM) | 80 µg/mL | 
28 | O=C(/C=C/c1ccccc1)SCc1ccccc1 [BENZYL THIOCINNAMATE] | 40% |  | 60 µg/mL | 
29 | CCCOC(=O)/C=C/c1cc(OC)ccc1OC | 55% | 110 mg/L (≈ 439 µM) | 120 µg/mL | 
30 | CCOC(=S)/C=C/c1ccccc1 [ETHYL THIONOCINNAMATE] | 90% | 22 mg/L (≈ 114 µM) | 50 µg/mL | 
31 | COc1ccc(OC)c(/C=C/C(=O)OC(C)C)c1 | 35% |  | 120 µg/mL | 
32 | COc1ccc(OC)c(/C=C/C(=O)SCc2ccccc2)c1 | 50% | 60 mg/L (≈ 191 µM) | 60 µg/mL | 
33 | CCSC(=O)/C=C/c1cc(OC)ccc1OC | 70% | 35 mg/L (≈ 139 µM) | 50 µg/mL | 
34 | CCCCCCCCSC(=O)CCc1cc(OC)c(OC)c(OC)c1 | 40% |  | 80 µg/mL | 
35 | CCCCOC(=O)/C=C/c1ccccc1 [BUTYL CINNAMATE] | 55% | 125 mg/L (≈ 612 µM) | 140 µg/mL | 
36 | CCSC(=O)/C=C/c1cc(OC)c(OC)c(OC)c1 | 65% | 25 mg/L (≈ 88.5 µM) | 30 µg/mL | 
37 | CCCOC(=S)/C=C/c1cc(OC)c(OC)c(OC)c1 | 80% | 17 mg/L (≈ 57.4 µM) | 30 µg/mL | 
38 | CCCCCCCCSC(=O)/C=C/c1cc(OC)c(OC)c(OC)c1 | 46% |  | 70 µg/mL | 
39 | CCCSC(=O)/C=C/c1cc(OC)c(OC)c(OC)c1 | 50% | 70 mg/L (≈ 236 µM) | 70 µg/mL | 
40 | O=C(/C=C/c1ccccc1)Sc1ccccc1 [PHENYL THIOCINNAMATE] | 65% | 55 mg/L (≈ 229 µM) | 70 µg/mL | 
41 | COc1cc(CCC(=O)SCc2ccccc2)cc(OC)c1OC | 45% |  | 60 µg/mL | 
42 | COc1ccc(CCC(=O)OC(C)C)cc1OC | 30% |  | 110 µg/mL | 
43 | CCCCCCCCOC(=O)/C=C/c1ccccc1 [OCTYL CINNAMATE] | 35% |  | 70 µg/mL | 
44 | CCOC(=S)/C=C/c1cc(OC)ccc1OC | 80% | 15 mg/L (≈ 59.4 µM) | 25 µg/mL | 
